Reference: the array DNA melting data of Ke et al. (doi:10.1101/2024.01.08.574731)

Experiments:
[1] = folding enthalpy; higher = less favourable; fluorescence melt of hairpins on a sequencing array, two-state fit; details: sodium 0.088 M
Outline: (§1)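 Melting temperature and folding enthalpy were obtained by bootstrapped two-state fitting. Fits used Cy3 fluorescence of library hairpins with annealed Cy3 and quencher oligos on a sequenced MiSeq flow cell, imaged in 50 mM Na-HEPES pH 8.0, 25 mM NaCl in 2.5 °C steps up to 60 °C and normalised to pre-quench Cy3 and control constructs. Four replicates were combined by inverse-variance weighting, and fitted temperatures were raised by 9.35 °C to match UV melts.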

[2] = melting temperature; fluorescence melt of hairpins on a sequencing array, two-state fit, raised by 9.35 °C to match UV melts; details: sodium 0.088 M
Outline: as §1

Row | Sequence | folding enthalpy [1] [kcal/mol] | Tm [2] [°C]
1 | GGCCGCGAAAGCGTTGCC ((((((....)))..))) | -16.8 | 56
2 | GGCCTTCGAAAGAAAGCC (((.(((....))).))) | -31 | 45.7
3 | GCCGACGAAAGTCCTGGC ((((((....)))..))) | -20.2 | 45.1
4 | GTCGTTGAAAAACGAC ((((((....)))))) | -35.2 | 61.6
5 | CGCACGGAAACGTTGCG ((((((....))).))) | -37.7 | 55.1
6 | GATCGGCTGCCGATC ((((((...)))))) | -55.3 | 57.2
7 | GGCAAAGGAAACTTTGCC (((((((....))))))) | -40.7 | 62.7
8 | GCGACTGGAAACAGCCAC (.(.(((....))).).) | -12.2 | 27.7
9 | GGAATGACGAAAGTCTCC (((..(((....)))))) | -13.3 | 28.8
10 | GCCTGCGAAAGCAGCGGC ((((((....)))..))) | -14 | 61.6
11 | GTGCCCGGAAACGGACAC (((.(((....))).))) | -50.2 | 53.8
12 | GCGATCGCTCGC ((((....)))) | -24.2 | 49.6
13 | GCCCTCGAAAGAGCTGGC ((((((....)))..))) | -24.7 | 42.3
14 | GATCAGGCTCTGATC ((((((...)))))) | -35.2 | 49.1
15 | GGACTCGAAAGAGGTCC ((((((....))).))) | -35.2 | 52.4
16 | GGTACAGGAAACTGTGCC ((.((((....)))).)) | -31.8 | 52.6
17 | GTCGAACGAAAGTTTGAC (((.(((....))).))) | -42.2 | 54.5
18 | GATCAACTACTTGATC ((((((....)))))) | -32.5 | 41.8
19 | GACTCCCGAAAGGGGTC (((.(((....)))))) | -24.9 | 50.8

Row | Sequence | folding enthalpy [1] [kcal/mol] | Tm [2] [°C]
20 | GCGTGCGAAAGCAACCGC ((((((....)))..))) | -18.6 | 53.7
21 | GAGCTGGGAAACCAGCCC (.(((((....))))).) | -11.4 | 46.9
22 | GATCGAGAGATCGATC ((((((....)))))) | -25.6 | 54.7
23 | GGGCCCGAAAGGGTGCCC ((((((....)))..))) | -15.7 | 60.2
24 | GCTATTGCGAAAGCAAGC (((..(((....)))))) | -10.2 | 42.2
25 | GCTTACGAAAGTACAAGC ((((((....)))..))) | -20 | 37.6
26 | GTTAGCGAAAGCTTAAC ((((((....))).))) | -13.9 | 42.8
27 | GGTACCGGAAACGGTGCC ((.((((....)))).)) | -38.3 | 60.6
28 | GCGTTGCGAAAGCCCCGC (((..((....))..))) | -18.2 | 48.3
29 | GGGCCTCGAAAGAGACCC (((.(((....))).))) | -43 | 56
30 | GTGCAGGGAAACCTGTAC ((.((((....)))).)) | -36.1 | 49.6
31 | GATCACTGTCGTGATC ((((((....)))))) | -37.3 | 54.9
32 | GGTAACGGAAACGTTACC (((((((....))))))) | -45.6 | 63.2
33 | GATCCACGAAAGTGTATC (((.(((....))).))) | -24.2 | 37.6
34 | GTCGACGAAAGTCGGAC ((((((....))).))) | -14.3 | 58.1
35 | GCGTGGCACGC ((((...)))) | -31.8 | 56.8
36 | GTGCGGCGAAAGCCCAC (((.(((....)))))) | -20.7 | 57.6
37 | GCCTGCGAAAGCATGGGC ((((((....)))..))) | -21.4 | 56.7
38 | GGGTCCGAAAGGAGCCC ((((((....))).))) | -15.6 | 68.5
